Published values from different studies.
Compare with care: the assays were run in different laboratories.

For C=CCn1c(-c2ccc(Cl)c(Cl)c2)nc2ccccc21, the MIC was 64 µg/mL (Enterococcus faecalis; microbial growth, broth dilution; ATCC29212).
The IC50 of Cc1ccn2c(C(=O)N3CCN(Cc4cn(-c5ccccc5)nn4)CC3)c(C)nc2c1 is reported as 246 µM (Leishmania major; parasite growth, resazurin; 72 h, promastigote).
For Oc1ccc(Br)cc1-c1nc2ccccc2[nH]1, the MIC was 128 µg/mL (Enterococcus faecalis; microbial growth, broth dilution; ATCC29212).
For CC1(C)OB(CC2c3ccccc3C(=O)N2C2CCCCC2)OC1(C)C (stereo not drawn), the IC50 was 13.2 µM (Leishmania major; parasite growth; intracellular, amastigote).
Cc1ccn2c(C(=O)N3CCN(CCn4cc(-c5ccc(C(C)(C)C)cc5)nn4)CC3)c(C)nc2c1 has an IC50 of 15.1 µM (Leishmania major; parasite growth, resazurin; 72 h, promastigote).
The MIC of Cc1ccc2nc(-c3ccncc3)[nH]c2c1 is reported as 64 µg/mL (Enterococcus faecalis; microbial growth, broth dilution; ATCC29212).
For N=C(NCCCCCCNC(=N)NC(=N)Nc1ccc(Cl)cc1)NC(=N)Nc1ccc(Cl)cc1, the IC50 was 7.38 µM (Acanthamoeba griffini; parasite growth, resazurin; 96 h).
The inhibition of CC1(C)S[C@@H]2[C@H](NC(=O)[C@H](N)c3ccccc3)C(=O)N2[C@H]1C(=O)O is reported as 100% (Enterococcus faecalis; microbial growth, agar dilution; ATCC33186; 26.93 µM).
With CCCCCCCCCCCCCCCCOP(=O)([O-])OCC[N+](C)(C)C the IC50 was 12.6 µM (Leishmania major; parasite growth, resazurin; 72 h, promastigote).
The IC50 of C#CCCCCCCCCC=CCC(O)CC(O)CO (stereo not drawn) is reported as > 8 µg/mL (Aspergillus fumigatus; microbial growth, resazurin; ATCC204305).
For O=C1NN=C(N=Cc2ccc(O)cc2O)C1=NNn1c(-c2ccccc2)nc2ccccc2c1=O, the MIC was 53.5 µM (Aspergillus fumigatus; microbial growth, broth dilution).
C[C@@H]1[C@H](O)[C@@H](C)/C=C/C=C/C=C/C=C/C=C/C=C/C=C/[C@H](O[C@@H]2O[C@H](C)[C@@H](O)[C@H](N)[C@@H]2O)C[C@@H]2O[C@](O)(C[C@@H](O)C[C@@H](O)[C@H](O)CC[C@@H](O)C[C@@H](O)CC(=O)O[C@H]1C)C[C@H](O)[C@H]2C(=O)O has an MIC of 1.35 µM (Aspergillus fumigatus; microbial growth; ATCC204305).
Cc1ccn2c(C(=O)N3CCN(Cc4cn(-c5ccc([N+](=O)[O-])cc5)nn4)CC3)c(C)nc2c1 has an IC50 of > 500 µM (Leishmania major; parasite growth, resazurin; 72 h, promastigote).
c1ccc2c(-c3nc4ccccc4[nH]3)c3ccccc3cc2c1 gave an MIC of 64 µg/mL (Enterococcus faecalis; microbial growth, broth dilution; ATCC29212).
With C[C@@H](c1ncncc1F)[C@](O)(Cn1cncn1)c1ccc(F)cc1F the IC50 was 37.6 µM (Acanthamoeba griffini; parasite growth, resazurin; 7 days).
The IC50 of Cc1nc2ccc(Cl)cn2c1C(=O)N1CCN(Cc2cn(-c3ccccc3)nn2)CC1 is reported as 192 µM (Leishmania major; parasite growth, resazurin; 72 h, promastigote).
CN(C)N1C(=O)c2ccccc2C1CB1OC(C)(C)C(C)(C)O1 (stereo not drawn) gave an IC50 of 238 µM (Leishmania major; parasite growth; promastigote).
Cc1ccc2nc(-c3ccc([N+](=O)[O-])cc3)n(Cc3ccccc3Cl)c2c1 has an MIC of 64 µg/mL (Enterococcus faecalis; microbial growth, broth dilution; ATCC29212).
With CCCc1cn(CCN2CCN(C(=O)c3c(C)nc4cc(C)ccn34)CC2)nn1 the IC50 was 176 µM (Leishmania major; parasite growth, resazurin; 72 h, promastigote).
The MIC of Cc1ccc2nc(-c3ccc(Cl)c(Cl)c3)[nH]c2c1 is reported as 16 µg/mL (Enterococcus faecalis; microbial growth, broth dilution; ATCC29212).
CC1=NN(CNc2ccccc2[N+](=O)[O-])C(=O)C1=NNn1c(-c2ccccc2)nc2ccccc2c1=O gave an MIC of 50.4 µM (Aspergillus fumigatus; microbial growth, broth dilution).
